Measurements reported in ChEMBL document CHEMBL1799944, “New 2-heterocyclyl-imidazo[2,1-i]purin-5-one derivatives as potent and selective human A3 adenosine receptor antagonists” (J Med Chem, 2011).
pIC50, pKi: −log10 of the molar value.

Assays:
Adenosine receptor A2b = target: T1, Adenosine receptor A2b (Homo sapiens, UniProt P29275); assay: Antagonist activity human adenosine A2B receptor expressed in CHO cells assessed as inhibition of NECA-mediated [3H]cAMP accumulation after 150 mins by scintillation counter; type: functional, cell-based
T1 sequence (P29275 whole entry): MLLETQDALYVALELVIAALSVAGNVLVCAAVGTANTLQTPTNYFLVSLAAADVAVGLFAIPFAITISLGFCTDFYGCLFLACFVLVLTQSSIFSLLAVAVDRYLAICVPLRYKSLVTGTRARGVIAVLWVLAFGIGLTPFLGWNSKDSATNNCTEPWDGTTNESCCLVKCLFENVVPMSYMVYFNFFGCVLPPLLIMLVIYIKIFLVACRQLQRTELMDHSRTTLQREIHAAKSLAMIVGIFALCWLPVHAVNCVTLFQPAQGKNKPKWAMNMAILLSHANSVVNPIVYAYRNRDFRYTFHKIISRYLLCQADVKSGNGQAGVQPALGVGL
Outline: (§1)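 Intact CHO cells expressing hA2B (1 x 10^6 cells/assay), preincubated 10 min at 37 °C in saline buffer pH 7.4 with 2 IU/mL adenosine deaminase and Ro 20-1724. Antagonism of 100 nM NECA-stimulated cAMP rise. Stopped with cold 6% TCA, ether-extracted. cAMP measured by competition binding with [3H]cAMP and beef adrenal binding protein (4 °C, 150 min), charcoal separation, scintillation counting. IC50 by sigmoid nonlinear regression, mean ± SEM.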

Adenosine receptor A2a [1] = target: T2, Adenosine receptor A2a (Homo sapiens, UniProt P29274); assay: Displacement of [3H]ZM 241385 from human adenosine A2A receptor expressed in CHO cells at <=5000 nM after 60 mins by scintillation spectrometry; type: cell-based
T2 sequence (P29274 whole entry): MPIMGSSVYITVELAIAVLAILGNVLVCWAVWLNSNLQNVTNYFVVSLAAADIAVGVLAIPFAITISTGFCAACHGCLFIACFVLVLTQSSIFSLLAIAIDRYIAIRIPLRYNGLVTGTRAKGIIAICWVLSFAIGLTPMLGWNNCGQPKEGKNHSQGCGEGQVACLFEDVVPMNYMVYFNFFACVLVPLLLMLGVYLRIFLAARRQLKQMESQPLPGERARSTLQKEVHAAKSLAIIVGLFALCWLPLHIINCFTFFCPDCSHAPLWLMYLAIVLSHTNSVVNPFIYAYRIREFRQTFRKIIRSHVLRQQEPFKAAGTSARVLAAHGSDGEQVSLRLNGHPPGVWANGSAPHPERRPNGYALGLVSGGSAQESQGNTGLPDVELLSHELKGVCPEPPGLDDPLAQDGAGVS

[2] = target: T3, Adenosine receptor A2b (Homo sapiens) (UniProt P29275); assay: Antagonist activity human adenosine A2B receptor expressed in CHO cells assessed as inhibition of NECA-mediated [3H]cAMP accumulation at =<5000 nM after 150 mins by scintillation counter; type: functional, cell-based; outline: as §1
T3 sequence (whole entry): T1 sequence (P29275 whole entry)

Adenosine receptor A1 = target: T4, Adenosine receptor A1 (Homo sapiens, UniProt P30542); assay: Displacement of [3H]DPCPX from human adenosine A1 receptor expressed in CHO cells after 120 mins by scintillation spectrometry; type: cell-based
T4 sequence (P30542 whole entry): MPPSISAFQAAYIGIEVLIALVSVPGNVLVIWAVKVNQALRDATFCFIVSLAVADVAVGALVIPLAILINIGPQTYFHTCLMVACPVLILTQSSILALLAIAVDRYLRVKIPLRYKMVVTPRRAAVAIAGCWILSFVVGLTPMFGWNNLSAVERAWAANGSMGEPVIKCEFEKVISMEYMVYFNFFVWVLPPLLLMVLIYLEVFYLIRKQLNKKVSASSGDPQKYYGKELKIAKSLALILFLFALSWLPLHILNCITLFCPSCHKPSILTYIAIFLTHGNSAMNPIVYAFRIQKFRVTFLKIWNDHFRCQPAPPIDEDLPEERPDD
Outline: (§2)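 hA1 CHO membranes (50 μg protein/assay) in 50 mM Tris HCl pH 7.4, pretreated with adenosine deaminase 2 UI/mL for 30 min at 37 °C. Incubated with 1 nM [3H]DPCPX plus 6-8 ligand concentrations for 120 min at 25 °C. Nonspecific binding defined with 1 μM DPCPX. Ki from IC50 by Cheng-Prusoff; geometric means with 95% confidence limits.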

Adenosine receptor A3 [3] = target: T5, Adenosine receptor A3 (Homo sapiens, UniProt P0DMS8); assay: Displacement of [3H]MRE 3008F20 from human adenosine A3 receptor expressed in CHO cells after 120 mins by scintillation spectrometry; type: cell-based
T5 sequence (P0DMS8 whole entry): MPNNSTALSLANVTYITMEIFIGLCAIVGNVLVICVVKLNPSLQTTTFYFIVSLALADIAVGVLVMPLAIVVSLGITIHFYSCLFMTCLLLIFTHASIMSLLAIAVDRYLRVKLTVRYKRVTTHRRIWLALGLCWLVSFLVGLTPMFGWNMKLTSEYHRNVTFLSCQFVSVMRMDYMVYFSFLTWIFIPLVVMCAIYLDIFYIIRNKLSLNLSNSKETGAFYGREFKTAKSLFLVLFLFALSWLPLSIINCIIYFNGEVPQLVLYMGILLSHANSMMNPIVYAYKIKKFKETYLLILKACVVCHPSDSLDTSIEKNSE
Outline: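 Membranes from hA3 CHO cells (50 μg protein/assay) in 50 mM Tris HCl, 10 mM MgCl2, 1 mM EDTA pH 7.4, adenosine deaminase-treated. Incubated with 1 nM [3H]MRE 3008F20 and 6-8 ligand concentrations, 120 min at 4 °C. Nonspecific defined with 1 μM MRE 3008F20 (~25% of total). GF/B filtration, three ice-cold washes, scintillation counting. Ki via Cheng-Prusoff; geometric mean, 95% confidence limits, n = 3-6.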

Homo sapiens = organism: Homo sapiens; assay: Ratio of Ki for human adenosine A2A receptor to Ki for human adenosine A3 receptor
Adenosine receptor A2a [4] = target: T2, Adenosine receptor A2a; assay: Displacement of [3H]ZM 241385 from human adenosine A2A receptor expressed in CHO cells after 60 mins by scintillation spectrometry; type: cell-based
[5] = target: T6, Adenosine receptor A1 (Homo sapiens) (UniProt P30542); assay: Displacement of [3H]DPCPX from human adenosine A1 receptor expressed in CHO cells at =<5000 nM after 120 mins by scintillation spectrometry; type: cell-based; outline: as §2
T6 sequence (whole entry): T4 sequence (P30542 whole entry)

[6] = target: Adenosine receptors; A1 & A3 (Homo sapiens) (UniProt P30542+P0DMS8); assay: Ratio of Ki for human adenosine A1 receptor to Ki for human adenosine A3 receptor
Adenosine receptor A3 [7] = target: T5, Adenosine receptor A3; assay: Inverse agonist activity at human recombinant A3 adenosine receptor expressed CHO cells by [35S]GTPgammaS binding assay; type: functional, cell-based
[8] = Solubility of compound in water; type: physicochemical
Adenosine receptor A3 [9] = target: T5, Adenosine receptor A3; assay: Antagonist activity human adenosine A3 receptor expressed in CHO cells assessed as blockade of Cl-IB-MECA-mediated inhibition of forskolin-stimulated [3H]cAMP accumulation after 150 mins by scintillation counter; type: functional, cell-based
Outline: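 hA3-expressing CHO cells (1 x 10^6 cells/assay), preincubated 10 min at 37 °C in saline buffer pH 7.4 with adenosine deaminase 2 IU/mL and Ro 20-1724. Antagonism of 100 nM Cl-IB-MECA inhibition of cAMP in presence of 1 μM forskolin. Stopped with cold TCA. cAMP by [3H]cAMP competition protein binding (4 °C, 150 min), scintillation counting. IC50 from sigmoid nonlinear regression, mean ± SEM.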

Row | pIC50 (Adenosine receptor A2b) | inhibition (Adenosine receptor A2a [1]) [%] | inhibition [2] [%] | pKi (Adenosine receptor A1) | pKi (Adenosine receptor A3 [3]) | Ratio Ki (Homo sapiens) | pKi (Adenosine receptor A2a [4]) | inhibition [5] [%] | Ratio Ki [6] | pIC50 (Adenosine receptor A3 [7]) | solubility [8] [mg/mL] | pIC50 (Adenosine receptor A3 [9]) | Structure (SMILES)
1 | < 5.30 | 1 | 16 | < 5.30 | 7.90 | 330 | < 5.30 | 20 |  |  |  |  | C=CCN1C(=O)N2CC(CC)N=C2c2[nH]c(-c3cc(C)n(C)n3)nc21 (racemic)
2 | < 5.30 | 9 | 24 | < 5.30 | 7.91 | 330 | < 5.30 | 22 | > 400 |  |  |  | Cc1cc(-c2nc3c([nH]2)C2=NC(C)CN2C(=O)N3Cc2ccccc2)nn1C (configuration not stated)
3 | < 5.30 | 13 | 27 | < 5.30 | 7.82 | 330 | < 5.30 | 28 |  |  |  |  | CCC1CN2C(=O)N(Cc3ccccc3)c3nc(-c4cc(C)n(C)n4)[nH]c3C2=N1 (racemic)
4 |  |  |  |  |  |  |  |  |  | 8.40 |  |  | CC[C@@H]1CN2C(=O)N(C)c3nc(-c4cc(Cl)cc(Cl)c4Cl)[nH]c3C2=N1
5 |  |  |  |  |  |  |  |  |  |  | > 100 |  | CCCN1C(=O)N2C[C@@H](CC)N=C2c2[nH]c(C34CCC(O)(CC3)CC4)nc21
6 | < 5.30 | 5 | 11 | < 5.30 | 8.57 | > 1800 | < 5.30 | 35 | 1800 |  |  | 7.69 | COc1cc(-c2nc3c([nH]2)C2=NC(C)CN2C(=O)N3Cc2ccccc2)on1 (racemic)
7 | < 5.30 | 1 | 13 | < 5.30 | 8.63 | 2100 | < 5.30 | 30 | 2100 |  |  | 7.84 | C=CCN1C(=O)N2CC(C)N=C2c2[nH]c(-c3cc(OC)nn3C)nc21 (racemic)
